# Sampled rows, rich in hits. Any-hit rate of the full collection: about 3.5%.
# RGS4 act – RGS4 potentiators or activators, primary screen, cell-based, HEK293 M3R inducible RGS4, calcium flux; carbachol calcium flux Fluo4; hits give low values; B-score at 10 µM; 310,000 tested, 0.92% active; AID 463111, 2010;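 active means B-score of the integrated calcium signal more than 4 SD below the library mean, with starting fluorescence not abnormally high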;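 further: negative B-score means reduced calcium response which marks RGS4 activation or potentiation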
#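 Material: Inducible-RGS4 HEK293 cells carrying M3 receptor; also added: carbachol at ECmax as muscarinic agonist stimulus; incubation: compound preincubation 20 min at room temperature before agonist; signal: Fluo4-AM (2 µM) calcium-flux fluorescence, kinetic read; measure: integrated calcium ratio converted to B score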
# RGS4 inh – RGS4 inhibitors, primary screen, cell-based, HEK293 M3R inducible RGS4, calcium flux; Regulator of G-protein signaling 4 (Homo sapiens), P49798; Fluo-4 calcium flux; hits give high values; triggered by carbachol at its EC20; B-score at 10 µM; 310,000 tested, 0.45% active; AID 463165, 2010;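 active means B-score, a plate-corrected calcium signal, over three deviations above library mean, with baseline fluorescence within five deviations of library mean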;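 further: RGS4 expression induced by doxycycline in cells with stable M3 receptor; B-score is computed from the integrated fluorescence ratio over baseline after carbachol; higher B-score means a larger calcium signal and so more RGS4 inhibition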
# Target sequence (P49798 whole entry, looked up): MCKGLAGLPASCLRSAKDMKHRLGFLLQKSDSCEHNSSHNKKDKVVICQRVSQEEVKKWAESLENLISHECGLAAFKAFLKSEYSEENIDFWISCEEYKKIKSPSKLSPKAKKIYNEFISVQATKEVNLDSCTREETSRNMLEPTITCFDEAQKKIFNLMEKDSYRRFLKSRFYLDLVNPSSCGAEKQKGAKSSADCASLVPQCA
# MrgX1 allo act – positive allosteric modulators of MrgX1, primary screen, HEK293 cells, Fluo-4 calcium flux | Mas-related G-protein coupled receptor member X1 (Homo sapiens), Q96LB2 | 310,000 tested, 0.63% active | B-score at 10 µM | FDSS; hits give high values;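 active means plate-corrected calcium response at least 3 library SD above typical, normal starting fluorescence, not activating the receptor alone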;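 further: compound read alongside a low EC10 to EC30 dose of BAM8-22 agonist; peak minus trough fluorescence over baseline measured at the second addition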
# Target sequence (Q96LB2 whole entry, looked up): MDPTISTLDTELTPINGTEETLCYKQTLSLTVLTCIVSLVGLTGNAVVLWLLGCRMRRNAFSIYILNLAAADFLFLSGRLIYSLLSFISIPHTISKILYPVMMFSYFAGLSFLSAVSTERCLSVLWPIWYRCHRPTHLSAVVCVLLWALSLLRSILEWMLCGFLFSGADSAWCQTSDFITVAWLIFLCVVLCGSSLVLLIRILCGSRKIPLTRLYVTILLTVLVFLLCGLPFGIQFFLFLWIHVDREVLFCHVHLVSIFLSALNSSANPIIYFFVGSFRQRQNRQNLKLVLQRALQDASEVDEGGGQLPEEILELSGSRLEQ
# MrgX1 agonist – agonists of human MrgX1 receptor, primary screen, HEK293 cells, Fluo-4 calcium flux; Mas-related G-protein coupled receptor member X1 (Homo sapiens), Q96LB2; B-score at 10 µM; 310,000 tested, 0.44% active; Fluo-4 calcium fluorescence, agonist mode; hits give high values;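 active means calcium response B-score plate-corrected fluorescence ratio at least 3 library SD, with starting fluorescence B-score inside 5 SD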
#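 Material: MrgX1-expressing HEK293 cells / Dosing: compound as first of three additions / Incubation: overnight seeding, then 1 h dark dye loading / Signal: Fluo-4 NW calcium fluorescence / Evaluation: B-scored fluorescence response ratio / Benchmarks: positive and negative control wells on each plate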
# MrgX1 antagonist – antagonists of human MrgX1 receptor, primary screen, HEK293 cells, Fluo-4 calcium flux. BAM8-22 antagonism; hits give low values. 310,000 tested, 1.3% active. B-score at 10 µM. Mas-related G-protein coupled receptor member X1 (Homo sapiens), Q96LB2;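 active means calcium-response B-score plate-corrected more than 3 library SD below zero, starting fluorescence within 5 deviations, no agonist response on first addition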;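 further: peak minus trough fluorescence over baseline after final BAM8-22 challenge near maximal dose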
# MrgX1 antag conf – MrgX1 receptor antagonists, duplicate retest, confirmation, HEK293 cells, Fluo-4 calcium flux; BAM8-22 calcium flux; hits give low values; remaining BAM8-22 calcium response % of control (hits give low values), % at 10 µM; 2,300 tested, 19% active; shares compounds with MrgX1 antagonist; AID 602420, 2012;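 active means remaining agonist calcium response no higher than 100% minus 3 SD of agonist-only control wells, with starting fluorescence near control levels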;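 further: agonist BAM8-22 given at a near maximal EC90 to ECmax level; peak minus minimum fluorescence divided by baseline after agonist addition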
# HEK293 Ca flux – nonspecific calcium signal in parental HEK293, confirmation, counter-screen for MrgX1 antagonist project, parental HEK293 cells, Fluo-4 calcium flux. fluorescence ratio F(max-min)/F0 at 10 µM. shares compounds with MrgX1 antagonist. 4,000 tested, 2% active. Fluo-4 calcium fluorescence, FDSS;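 active means duplicate-averaged calcium fluorescence ratio at least three times the standard deviation of buffer wells, a nonspecific response in parental cells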
# HEK293 Ca counter – calcium response in parental HEK293 cells, primary screen, counter-screen for MrgX1 allosteric activator project, cell-based, Fluo-4 calcium flux, duplicate. shares compounds with MrgX1 antagonist. Fluo-4 fluorescence ratio; hits give high values. fluorescence ratio F(max-min)/F0 at 10 µM. 4,000 tested, 0.4% active. AID 624114, 2012;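 active means calcium fluorescence ratio, averaged over duplicates, at least 3 SD of the buffer-well ratio, meaning a nonspecific response in receptor-free cells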;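 further: untransfected parental HEK293 lacking MrgX1 used as counterscreen for MrgX1 allosteric activators; fluorescence change taken during the second addition on a kinetic imager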
# HEK293 Ca cntr2 – calcium response in parental HEK293 cells, primary screen, counter-screen for MrgX1 agonist project, cell-based, Fluo-4 calcium flux, duplicate, agonist mode; shares compounds with MrgX1 antagonist; Fluo-4 calcium fluorescence (FDSS); hits give high values; fluorescence ratio F(max-min)/F0 at 10 µM; 4,000 tested, 8.7% active;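 active means calcium fluorescence ratio at least three times the spread of buffer wells, meaning a non-specific response in parental cells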
# * = called active by the depositor; i = inactive; nt = no result shown.
SMILES,RGS4 act,RGS4 inh,MrgX1 allo act,MrgX1 agonist,MrgX1 antagonist,MrgX1 antag conf,HEK293 Ca flux,HEK293 Ca counter,HEK293 Ca cntr2
Cc1cccc(C(=O)Nc2scc(CC(C)C)c2C(=O)O)c1,i,i,i,i,i,nt,nt,nt,nt
Cc1ccc(S(=O)(=O)N2CCC(=O)N(C(COCc3ccc(Cl)cc3)Cc3ccccc3)CC2)cc1 (centres undefined),i,i,i,i,i,nt,nt,nt,nt
Cc1cccc(N=Cc2[nH]c3ccc(Br)c(Cl)c3c2O)c1,nt,nt,i,i,-5.9*,i,0.18*,i,i
CCOc1ccc(S(=O)(=O)N(CC)CC(=O)NCc2cccnc2)cc1C,i,i,i,i,i,nt,nt,nt,nt
COc1ccc(-n2nnnc2S(=O)(=O)Cc2ccc(C(=O)O)cc2)cc1,i,i,i,i,-8.2*,i,i,i,i
CC1O[C@@H](OCC2O[C@@H](Oc3cc(O)c4c(c3)OC(c3ccc(O)cc3)CC4=O)[C@H](O)[C@@H](O)[C@@H]2O)[C@H](O)[C@H](O)[C@H]1O (some centres undefined),nt,nt,i,i,i,nt,nt,nt,nt
OCCCNc1cc(-c2ccnc(Nc3cccc(Cl)c3)n2)ccn1,i,i,i,i,-4.9*,60%*,i,i,i
Cc1c(C(=O)c2cccc(F)c2)c2ccccn2c1CCC#N,i,i,i,i,-10*,84%*,i,i,i
CCCSc1nc(=O)n2cccc(C)c2n1,i,i,i,i,i,nt,nt,nt,nt
CCSc1nc2cc(OC)c(OC)cc2c(=O)n1CC,i,i,i,i,-4.8*,i,i,i,i
O=C(O)CNS(=O)(=O)c1c(Cl)cccc1Cl,i,i,i,i,i,nt,nt,nt,nt
C[C@]12CCC[C@H](O1)c1c(cc3c(c1O)C(=O)c1c(O)cc(O)cc1C3=O)O2,i,i,i,i,-7.6*,i,0.64*,i,i
Oc1ccccc1NCC(O)Cn1ccc2ccccc21 (centres undefined),i,i,i,i,-5.3*,i,i,i,i
Cc1ccc(-c2csc(NC(=O)c3ccc4c(=O)n5c(nc4c3)CCCCC5)n2)cc1,i,i,i,i,-5.5*,71%*,i,i,i
CSc1ccccc1NC(=O)CN(C1CCCCC1)S(C)(=O)=O,i,i,i,i,i,nt,nt,nt,nt
Cn1cnnc1SCC(=O)NCc1cccc(C(F)(F)F)c1,i,i,i,i,-6.5*,i,i,i,i
Cc1ccc2c(c1)cc(CN(Cc1ccc3c(c1)OCO3)S(=O)(=O)c1ccccc1)c1nnnn12,i,i,i,i,-4.5*,i,i,i,i
O=C(NC1CCCCC1)C(=S)N1CCOCC1,i,i,i,i,-5.4*,i,i,i,i
COc1ccc(CNC(=O)COc2cc3c(c4oc(=O)cc(C)c24)CCC(C)(C)O3)cc1OC,i,i,i,i,-4.7*,i,i,i,i
CC(C)CCNC(=O)c1cc(-c2ccncc2)nc2ccc(S(=O)(=O)N3CCOCC3)cc12,i,i,i,i,-8.3*,i,i,i,i
O=C(Cn1cc2c(n1)CCCCC2)N1CCc2ccccc2C1,i,i,i,i,i,nt,nt,nt,nt
O=C(NCC1CC1)[C@]1(C(F)(F)F)C[C@H](CCC2CCCCC2)CCCO1,i,i,i,i,i,nt,nt,nt,nt
CC(OC(=O)CCN=C1NS(=O)(=O)c2ccccc21)C(=O)N(C)c1ccccc1 (centres undefined),i,i,i,i,-11*,i,i,i,i
COc1ccc(CCNC(=O)c2ccc(OC)c(OC)c2)cc1OC,i,i,i,i,-6.8*,i,i,i,i
COc1ccc2c(c1)cc1n2CCN2CCCN=C12,i,i,i,i,i,nt,nt,nt,nt
SMILES,RGS4 act,RGS4 inh,MrgX1 allo act,MrgX1 agonist,MrgX1 antagonist,MrgX1 antag conf,HEK293 Ca flux,HEK293 Ca counter,HEK293 Ca cntr2
O=C(COC(=O)c1cc(Br)ccc1O)NC1CCCCCC1,i,i,i,i,i,nt,nt,nt,nt
Fc1ccccc1-c1n[nH]c(=S)n1CC1CCCO1 (centres undefined),i,i,i,i,-6.3*,i,i,i,i
COCCNC(=O)C1CC2Cn3c(nc4cc(Cl)c(Cl)cc43)C2N1C (centres undefined),i,i,i,i,-5.5*,i,i,i,i
S=C(Nc1ccccc1Cl)N(CCCN1CCOCC1)Cc1ccccn1,i,i,i,i,i,nt,nt,nt,nt
CCOC(=O)c1cc2c(ccn2C)n1Cc1ccc(Cl)cc1,i,i,i,i,i,nt,nt,nt,nt
Cc1nc(N(C)C)c2sc(=S)n(Cc3ccccc3)c2n1,i,i,i,i,i,nt,nt,nt,nt
COc1ccc(C2=NS(=O)(=O)N(C)C(C(=O)N3CCc4ccccc4C3)=C2)cc1OC,i,i,i,i,i,nt,nt,nt,nt
COc1ccc(NS(=O)(=O)c2cc3c(cc2C)NC(=O)CO3)c(OC)c1,i,i,i,i,-4.9*,i,i,i,i
COc1ccc(-c2cn[nH]c2-c2ccc(OCc3ccc([N+](=O)[O-])cc3)cc2O)cc1OC,i,i,i,i,i,nt,nt,nt,nt
COC(=O)c1ccccc1NC(=O)COc1ccccc1,i,i,i,i,i,nt,nt,nt,nt
O=C(C1=C(O)C(=O)N(CCN2CCOCC2)C1c1ccc([N+](=O)[O-])cc1)c1cccs1 (centres undefined),i,i,i,i,i,nt,nt,nt,nt
CC(=O)NC1C(=O)N(CCN2CCOCC2)c2ccc(F)cc21 (centres undefined),i,i,i,i,-5.4*,61%*,i,i,i

# From PubChem BioAssay
